{"data": "Results of several laboratories", "organism": "Pseudomonas aeruginosa", "note": "Protocols differ between the studies behind these lines."}
{"SMILES": "Cc1[nH]c(C(=O)Nc2ccc(C(=O)NCC(=O)O)cc2N2CC[C@@H](NC(=O)OC(C)(C)C)C2)c(Cl)c1Cl", "observed": "microbial growth", "method": "broth dilution", "strain": "ATCC27853", "endpoint": "MIC", "result": "> 32 µg/mL"}
{"SMILES": "O=C(C=Cc1ccc(O)c(O)c1)Oc1cccc2cccnc12", "observed": "microbial growth", "method": "broth dilution", "strain": "ATCC27853", "endpoint": "MIC", "result": "4 µg/mL"}
{"SMILES": "COc1cc(-c2[nH]nnc2C(=O)c2ccccc2)ccc1O", "observed": "microbial growth", "method": "absorbance", "concentration": "10 µM", "time": "24 h", "endpoint": "activity vs control", "result": "95%"}
{"SMILES": "Cl.N[C@@H]1CCN(c2cc(C(=O)NCC(=O)O)ccc2NC(=O)c2cc(Br)c(Br)[nH]2)C1", "observed": "microbial growth", "method": "broth dilution", "strain": "ATCC27853", "endpoint": "MIC", "result": "> 32 µg/mL"}
{"SMILES": "COc1cc(C#CC(O)CC(C)C)ccc1O (stereo not drawn)", "observed": "microbial growth", "method": "absorbance", "concentration": "100 µM", "time": "24 h", "endpoint": "activity vs control", "result": "93%"}
{"SMILES": "COc1cc(Cc2cnc(N)nc2N)cc(OC)c1OC", "observed": "microbial growth", "method": "broth dilution", "strain": "ATCC27853", "endpoint": "MIC", "result": "8 µg/mL"}
{"SMILES": "Cc1[nH]c(C(=O)Nc2ccc(C(=O)NCC(=O)O)cc2N2CCN(C(=O)OC(C)(C)C)CC2)c(Cl)c1Cl", "observed": "microbial growth", "method": "broth dilution", "strain": "ATCC27853", "endpoint": "MIC", "result": "> 32 µg/mL"}
{"SMILES": "COc1cc(C=Nc2ccc(Cl)cc2Cl)ccc1O", "observed": "microbial growth", "method": "disc diffusion", "concentration": "2000 µg/mL", "time": "24 h", "endpoint": "inhibition zone", "result": "14.4 mm"}
{"SMILES": "Cc1[nH]c(C(=O)Nc2ccc(C(=O)NCc3n[nH]c(=O)o3)cc2N2CCNCC2)c(Cl)c1Cl.Cl", "observed": "microbial growth", "method": "broth dilution", "strain": "ATCC27853", "endpoint": "MIC", "result": "> 32 µg/mL"}
{"SMILES": "OC(C#Cc1ccc(F)c(F)c1)c1ccccc1Cl (stereo not drawn)", "observed": "microbial growth", "method": "absorbance", "concentration": "100 µM", "time": "24 h", "endpoint": "activity vs control", "result": "97%"}
{"SMILES": "CC(C)(O/N=C(\\C(=O)N[C@@H]1C(=O)N2C(C(=O)[O-])=C(C[n+]3ccccc3)CS[C@H]12)c1csc(N)n1)C(=O)O", "observed": "microbial growth", "strain": "PAO1", "endpoint": "MIC90", "result": "4 µg/mL"}
{"SMILES": "CC(C)(C)OC(=O)N1CCN(c2cc(C(=O)NCC(=O)O)ccc2NC(=O)c2cc(Br)c(Br)[nH]2)CC1", "observed": "microbial growth", "method": "broth dilution", "strain": "ATCC27853", "endpoint": "MIC", "result": "> 32 µg/mL"}
{"SMILES": "COc1cccc(C(O)C#Cc2ccc(O)c(OC)c2)c1 (stereo not drawn)", "observed": "microbial growth", "method": "absorbance", "concentration": "10 µM", "time": "24 h", "endpoint": "activity vs control", "result": "96%"}
{"SMILES": "CC1(C)S[C@@H]2[C@H](NC(=O)[C@H](N)c3ccccc3)C(=O)N2[C@H]1C(=O)O", "observed": "microbial growth", "method": "broth dilution", "strain": "ATCC27853", "endpoint": "MIC", "result": "8 µg/mL"}
{"SMILES": "COc1cc(C#CC(=O)c2ccccc2Cl)ccc1O", "observed": "microbial growth", "method": "absorbance", "concentration": "10 µM", "time": "24 h", "endpoint": "activity vs control", "result": "98%"}
{"SMILES": "Nc1ccccc1OC(=O)C=Cc1ccc(O)c(O)c1", "observed": "microbial growth", "method": "broth dilution", "strain": "ATCC27853", "endpoint": "MIC", "result": "32 µg/mL"}
{"SMILES": "Cc1[nH]c(C(=O)Nc2ccc(C(=O)NCC(=O)O)cc2N2CC[C@H](N)C2)c(Cl)c1Cl.Cl", "observed": "microbial growth", "method": "broth dilution", "strain": "ATCC27853", "endpoint": "MIC", "result": "> 32 µg/mL"}
{"SMILES": "CC(C)(O/N=C(\\C(=O)N[C@@H]1C(=O)N2C(C(=O)[O-])=C(C[n+]3ccccc3)CS[C@H]12)c1csc(N)n1)C(=O)O", "observed": "microbial growth", "method": "broth dilution", "strain": "ATCC27853", "time": "20 h", "endpoint": "MIC", "result": "1 µg/mL"}
{"SMILES": "C[C@H]1COc2c(N3CCN(C)CC3)c(F)cc3c(=O)c(C(=O)O)cn1c23", "observed": "microbial killing", "strain": "ATCC47085", "endpoint": "MBC", "result": "7.81 µg/mL"}
{"SMILES": "CCCC(=O)C#Cc1ccc(O)c(OC)c1", "observed": "microbial growth", "method": "absorbance", "concentration": "100 µM", "time": "24 h", "endpoint": "activity vs control", "result": "94%"}
{"SMILES": "CC(C)(C)OC(=O)N[C@@H]1CCN(c2cc(C(=O)NCC(=O)O)ccc2NC(=O)c2cc(Br)c(Br)[nH]2)C1", "observed": "microbial growth", "method": "broth dilution", "strain": "ATCC27853", "endpoint": "MIC", "result": "> 32 µg/mL"}
{"SMILES": "COc1cc(C=Nc2ccc(C)cc2Cl)ccc1O", "observed": "microbial growth", "method": "disc diffusion", "concentration": "2000 µg/mL", "time": "24 h", "endpoint": "inhibition zone", "result": "12.7 mm"}
{"SMILES": "COc1cccc(C(=O)C#Cc2ccc(O)c(OC)c2)c1", "observed": "microbial growth", "method": "absorbance", "concentration": "10 µM", "time": "24 h", "endpoint": "activity vs control", "result": "87%"}
{"SMILES": "Cc1[nH]c(C(=O)Nc2ccc(C(=O)NCC(=O)O)cc2N2CCNCC2)c(Cl)c1Cl.Cl", "observed": "microbial growth", "method": "broth dilution", "strain": "ATCC27853", "endpoint": "MIC", "result": "> 32 µg/mL"}
{"SMILES": "COc1cc(C#CC(=O)C2CCCCC2)ccc1O", "observed": "microbial growth", "method": "absorbance", "concentration": "100 µM", "time": "24 h", "endpoint": "activity vs control", "result": "80%"}
{"SMILES": "O=C(C=Cc1ccc(O)c(O)c1)OCCc1ccccc1", "observed": "microbial growth", "method": "broth dilution", "strain": "ATCC27853", "endpoint": "MIC", "result": "64 µg/mL"}
{"SMILES": "C[C@@H](O)[C@H]1C(=O)N2C(C(=O)O)=C(SCCN=CN)C[C@H]12", "observed": "microbial growth", "method": "disc diffusion", "concentration": "2000 µg/mL", "time": "24 h", "endpoint": "inhibition zone", "result": "17 mm"}
